Compound activity from PubChem BioAssay.
An excerpt weighted towards active compounds, which were near 1.1% of everything screened.
miR-122 sensor = miR-122 Renilla sensor signal increase in Huh7, primary screen, miR-122 inhibitor project, cell-based, single point, plate reader. 340,000 compounds, 0.3% hits. activation (reporter increase), % at 12.5 µM. Huh7 miR-122 Renilla luciferase sensor, 48 h; neutral wells = 0, positive control = 100;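 active = mean replicate activation score at least 90 and every replicate individually at or above 90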;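 also: higher luciferase means less miR-122 activity so hits act as miR-122 inhibitors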
Keap1-Nrf2 PPI = Keap1-Nrf2 protein-protein interaction inhibitors, primary screen, biochemical, fluorescence polarization, single point | Keap1 Kelch-Nrf2 peptide fluorescence polarization, 1536-well | 340,000 compounds, 0.15% hits | inhibition, % at 9.4 µM | AID 504523, 2011 | Kelch-like ECH-associated protein 1 (Homo sapiens), Q14145; in the data active = inhibition above about 12%;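 also: human Keap1 Kelch domain with fluorescein labeled Nrf2 9mer peptide probe; 0% = neutral control wells and 100% = peptide positive control; higher means more block of Keap1 binding to Nrf2 peptide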
Target sequence (Q14145 whole entry, looked up, the tested form may be a part): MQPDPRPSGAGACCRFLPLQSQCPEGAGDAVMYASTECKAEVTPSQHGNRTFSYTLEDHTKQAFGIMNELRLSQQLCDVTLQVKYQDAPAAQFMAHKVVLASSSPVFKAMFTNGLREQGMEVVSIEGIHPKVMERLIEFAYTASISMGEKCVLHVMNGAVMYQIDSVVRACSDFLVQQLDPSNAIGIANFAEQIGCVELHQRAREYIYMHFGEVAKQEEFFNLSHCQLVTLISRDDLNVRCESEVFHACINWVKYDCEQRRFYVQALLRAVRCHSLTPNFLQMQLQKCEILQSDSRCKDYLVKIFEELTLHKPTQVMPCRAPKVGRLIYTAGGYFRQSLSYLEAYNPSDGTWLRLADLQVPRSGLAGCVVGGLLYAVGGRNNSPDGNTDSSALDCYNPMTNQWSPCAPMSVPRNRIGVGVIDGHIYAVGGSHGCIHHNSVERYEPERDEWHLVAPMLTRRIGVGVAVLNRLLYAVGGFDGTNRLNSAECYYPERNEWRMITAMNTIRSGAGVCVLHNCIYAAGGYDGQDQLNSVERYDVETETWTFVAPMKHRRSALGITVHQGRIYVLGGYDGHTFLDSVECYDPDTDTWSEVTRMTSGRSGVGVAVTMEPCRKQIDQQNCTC
LANA DNA inh = inhibitors of KSHV C-LANA binding to DNA, primary screen, biochemical, fluorescence polarization, FAM-LBS DNA, MBP-C-LANA, single point; 340,000 compounds, 0.078% hits; inhibition, % at 9 µM;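 active = highest replicate inhibition at or above 60% at 9 µM, even if other replicates fall short; inactive = all replicates below 60% inhibition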;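 also: 0% = neutral control wells and 100% = 4 µM acridine orange control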
CAL PDZ FP-1 = untagged CAL PDZ binding inhibitors, primary screen, biochemical, fluorescence polarization, HTS | Golgi-associated PDZ and coiled-coil motif-containing protein (Homo sapiens), Q9HD26 | 300,000 compounds, 0.92% hits | inhibition, % at 24.9 µM | purified CAL PDZ, TMR-peptide fluorescence polarization, 1 h;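 active = mean inhibition of at least 30% with at least half of replicates also reaching 30%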;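 also: 0% = DMSO neutral control and 100% = excess unlabeled competitor peptide PRC23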
CAL PDZ FP-2 = CAL PDZ peptide-binding inhibitors, primary screen, biochemical, fluorescence polarization, Cer-tagged CAL PDZ, HTS; Golgi-associated PDZ and coiled-coil motif-containing protein (Homo sapiens), Q9HD26; purified CAL PDZ, TMR-peptide fluorescence polarization, 1 h; inhibition, % at 20 µM; 330,000 compounds, 0.02% hits; AID 504414, 2011;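 active = highest replicate inhibition of at least 40%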;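 also: plate controls were DMSO neutral control wells for no effect and unlabeled competitor peptide control wells for full effect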
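Control set: unlabelled peptide and DMSO controls / Material: purified CerCALP PDZ construct / Timing: 1 h incubation at room temperature before polarization reading / Doses: 20 µM, one dose / Detection: fluorescence polarization (mP)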
DNA intercal 2 = DNA intercalator detection, dose response, counter-screen for C-LANA DNA-binding inhibitor project, biochemical, dry powder; shares compounds with LANA DNA inh; Acridine orange-DNA displacement, fluorescence polarization; AC50, µM (titrated, usually from 35 µM), for the others: at the top dose activity change, negative = inhibition; 20 tested, under 10 active;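 active = signal drop with an AC50 no more than ten times the top valid dose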
Keap1 Kelch bind = Keap1 Kelch domain binders by thermal stabilisation, dose response, biophysical, thermal shift, RT-PCR instrument, cherry-pick; max delta Tm, degrees C; shares compounds with Keap1-Nrf2 PPI; delta Tm; active compounds read high; 400 compounds, 8% hits; AID 651823, 2012; in the data active = max delta Tm above about 0.48 degrees C
An asterisk follows results filed as active; [ ] = dose if it differs, or a comment.

What do the screens show for `CC(C)C[C@H](NC(=O)NCCC1=CCCCC1)C(=O)O`?
Keap1-Nrf2 PPI: 1.4; LANA DNA inh: -23.5; CAL PDZ FP-1: 0.0; CAL PDZ FP-2: -0.8

How did CO[C@@H]1CN(C)C(=O)c2ccc(NS(C)(=O)=O)cc2OC[C@H](C)N(Cc2cccnc2)C[C@@H]1C do in these assays?
miR-122 sensor: -2.7[16.7 µM]

Results for O=S(=O)(Nc1ccc(-c2nc3ccccc3o2)cc1)c1ccccc1 ?
miR-122 sensor: -1.0; Keap1-Nrf2 PPI: -1.5; LANA DNA inh: -2.1; CAL PDZ FP-1: -7.1; CAL PDZ FP-2: -0.8

How did CC[C@@]1(O)C(=O)OCc2c1cc1n(c2=O)Cc2cc3c(CN(C)C)c(O)ccc3nc2-1 do in these assays?
miR-122 sensor: -19.1; Keap1-Nrf2 PPI: 77.9*; LANA DNA inh: 131.4*; CAL PDZ FP-1: -2.9; CAL PDZ FP-2: -0.2; Keap1 Kelch bind: -0.08

How did COc1ccc(/C=c2\s/c(=C(/C#N)C(=O)NCc3ccco3)n(-c3ccccc3)c2=O)cc1 do in these assays?
miR-122 sensor: -3.0; Keap1-Nrf2 PPI: 13.1*; LANA DNA inh: 13.1; CAL PDZ FP-1: -1.9; CAL PDZ FP-2: 0.5; Keap1 Kelch bind: -0.02

How did CCOCCCn1c(=NC(=O)c2cccs2)c(C#N)cc2c(=O)n3cccc(C)c3nc21 do in these assays?
miR-122 sensor: -6.6; Keap1-Nrf2 PPI: 12.8*; LANA DNA inh: 13.9; CAL PDZ FP-2: -0.5; Keap1 Kelch bind: 0.24

How did O=C(NC1Cc2ccccc2C1)[C@H]1[C@H](CO)[C@H]2Cn3c(cccc3=O)[C@H]2N1C(=O)c1ccccn1 do in these assays?
miR-122 sensor: 4.0[16.7 µM]

Results for CC(C)CC#Cc1ccc2c(c1)O[C@H](CN(C)C(=O)CN(C)C)[C@@H](C)CN([C@@H](C)CO)S2(=O)=O ?
miR-122 sensor: 0.7[16.7 µM]

How did CNC(=O)c1cccc(NC(=O)CCCNC(=O)c2ccc(Cl)cc2)c1 do in these assays?
Keap1-Nrf2 PPI: -6.7; LANA DNA inh: -1.6; CAL PDZ FP-1: 65.6*; CAL PDZ FP-2: -1.5

Results for O=C(O)C1Nc2c(O)cc(Cl)c([N+](=O)[O-])c2C2C=CCC12 (configuration not stated) ?
Keap1-Nrf2 PPI: 42.0*; LANA DNA inh: 120.4*; CAL PDZ FP-1: 3.7; CAL PDZ FP-2: 0.4; DNA intercal 2: 4.7%; Keap1 Kelch bind: 0.92*

What do the screens show for `C[C@H](CO)N1C[C@H](C)[C@H](CN(C)C(=O)c2ccncc2)Oc2ncc(C#CC3CC3)cc2C1=O`?
miR-122 sensor: -2.6[16.7 µM]

Results for O=C(COC(=O)CCCN1C(=O)c2ccccc2C1=O)Nc1ncc(Cl)cc1Cl ?
miR-122 sensor: -3.4; Keap1-Nrf2 PPI: -6.7; LANA DNA inh: 0.2; CAL PDZ FP-1: 40.4*; CAL PDZ FP-2: -1.2

What do the screens show for `C[C@H]1CN([C@@H](C)CO)C(=O)c2cc(NC(=O)C3CCCCC3)ccc2O[C@H]1CN(C)Cc1ccncc1`?
miR-122 sensor: -3.5[16.7 µM]

How did COCC(=O)Nc1ccc2c(c1)C(=O)N(C)[C@@H]1CC[C@H](CC(=O)NCC3CCCCC3)O[C@@H]1CO2 do in these assays?
miR-122 sensor: 5.0[16.7 µM]

Results for Cc1noc(C)c1S(=O)(=O)Nc1ccc2c(c1)C(=O)N([C@@H](C)CO)C[C@H](C)[C@H](CN(C)C(=O)c1ccccc1)OCCCC[C@H](C)O2 ?
miR-122 sensor: -1.3[16.7 µM]

How did O=C(O)CC(C(=O)O)N1C(=O)/C(=C/C=C/c2ccco2)SC1=S (configuration not stated) do in these assays?
miR-122 sensor: -6.7; Keap1-Nrf2 PPI: -1.8; LANA DNA inh: 106.0*; CAL PDZ FP-1: 1.4; CAL PDZ FP-2: -1.4; DNA intercal 2: 6.4%

How did CC(C)(C)c1ccccc1NC(=O)NC1CCN(Cc2c(F)cccc2Cl)CC1 do in these assays?
miR-122 sensor: -3.6; Keap1-Nrf2 PPI: 20.9*; LANA DNA inh: 10.1; CAL PDZ FP-2: -1.8; Keap1 Kelch bind: -0.17

How did Cc1ccc(S(=O)(=O)NN=C2C3CC4CC(C3)CC2C4)cc1 do in these assays?
miR-122 sensor: -5.0; Keap1-Nrf2 PPI: -4.5; LANA DNA inh: -1.3; CAL PDZ FP-2: 0.4

Results for COc1ccc(NC(=O)Cc2ccsc2)cc1S(=O)(=O)N1CCOCC1 ?
miR-122 sensor: -3.5; Keap1-Nrf2 PPI: 46.0*; LANA DNA inh: 26.8; CAL PDZ FP-2: -0.6; Keap1 Kelch bind: -0.13

What do the screens show for `CCOC(=O)c1ccc2[nH]c3c(c2c1)CCCCC3=O`?
miR-122 sensor: -10.8; Keap1-Nrf2 PPI: -1.2; LANA DNA inh: -1.6; CAL PDZ FP-1: 37.4*; CAL PDZ FP-2: -2.2

Results for CCC1(c2ccccc2)NC(=O)N(CC(=O)Nc2ccc(OC)nc2)C1=O (configuration not stated) ?
miR-122 sensor: -3.9; Keap1-Nrf2 PPI: 60.7*; LANA DNA inh: 88.3*; CAL PDZ FP-1: -1.4; CAL PDZ FP-2: -2.5; Keap1 Kelch bind: -0.12

Results for COc1ccc(NC(=O)N(C)C[C@H]2Oc3ccc(NC(=O)Cc4cn(C)c5ccccc45)cc3C(=O)N([C@H](C)CO)C[C@H]2C)cc1 ?
miR-122 sensor: 1.5[16.7 µM]

How did CC1(C)[C@@H](O[C@H]2O[C@H](C(=O)O)[C@@H](O)[C@H](O)[C@H]2O[C@@H]2O[C@H](C(=O)O)[C@@H](O)[C@H](O)[C@H]2O)CC[C@]2(C)[C@H]3C(=O)C=C4[C@@H]5C[C@@](C)(C(=O)O)CC[C@]5(C)CC[C@@]4(C)[C@]3(C)CC[C@@H]12 do in these assays?
DNA intercal 2: -4.9%

How did CCC(=O)N(C)C[C@H]1Oc2cc(-c3cncnc3)ccc2S(=O)(=O)N([C@@H](C)CO)C[C@@H]1C do in these assays?
miR-122 sensor: -7.3[16.7 µM]

Results for CCCNC(=O)Nc1ccc2c(c1)C(=O)N(C)[C@H]1CC[C@H](CC(=O)NC)O[C@@H]1CO2 ?
miR-122 sensor: 6.7[16.7 µM]

How did Cc1ccc(S(=O)(=O)N(C)C[C@H]2OCCCC[C@H](C)Oc3ccc(NS(C)(=O)=O)cc3C(=O)N([C@@H](C)CO)C[C@H]2C)cc1 do in these assays?
miR-122 sensor: 16.6[16.7 µM]
